Reference: ChEMBL document CHEMBL4840368, “Structure-activity relationship and molecular modelling studies of quinazolinedione derivatives MMV665916 as potential antimalarial agent” (Bioorg Med Chem, 2021)

Key:
Plasmodium falciparum [1] = test: Antimalarial activity against chloroquine-resistant Plasmodium falciparum FcB1(CQR)Colombia assessed as parasite growth inhibition; type: functional, organism-based
Summary of the method: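 Erythrocytic-stage growth inhibition in culture of chloroquine-resistant P. falciparum FcB1 (Columbia). EC50 comes from a 10-point dose-response, run only for compounds above a 60% inhibition cut-off in the 20 μM single-point screen. Values are means of at least two experiments.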

Plasmodium falciparum [2] = test: Antimalarial activity against chloroquine-resistant Plasmodium falciparum FcB1(CQR)Colombia assessed as parasite growth inhibition at 20 uM relative to control; type: functional
Summary of the method: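 Single-point screen at 20 μM against erythrocytic stages of chloroquine-resistant P. falciparum FcB1 (Columbia) in culture. Read-out is percent parasite growth inhibition.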

[3] = Cytotoxicity against human AB943 cells; type: cell-based
[4] = Selectivity index, ratio of IC50 for human AB943 cells to IC50 for Antimalarial activity against chloroquine-resistant Plasmodium falciparum FcB1(CQR)Colombia; type: toxicity; settings: read-out: Selectivity Index
Plasmodium falciparum [5] = test: Antiplasmodial activity against Plasmodium falciparum 3D7; type: functional, organism-based
Plasmodium falciparum [6] = test: Antiplasmodial activity against Plasmodium falciparum K1; type: functional, organism-based
Plasmodium falciparum [7] = test: Antiplasmodial activity against Plasmodium falciparum W2; type: functional, organism-based
Plasmodium falciparum [8] = test: Antiplasmodial activity against Plasmodium falciparum Dd2; type: functional, organism-based
Plasmodium falciparum [9] = test: Antiplasmodial activity against Plasmodium falciparum FCR3; type: functional, organism-based
Plasmodium berghei [10] = test: Antiplasmodial activity against Plasmodium berghei at 5 uM; type: functional
Plasmodium berghei [11] = test: Antiplasmodial activity against luciferase expressing Plasmodium berghei; type: functional, organism-based
hERG (KCNH2) = hERG (KCNH2) (Homo sapiens, UniProt Q12809); test: Inhibition of human ERG at 11 uM
hERG (KCNH2), sequence (Q12809 whole entry): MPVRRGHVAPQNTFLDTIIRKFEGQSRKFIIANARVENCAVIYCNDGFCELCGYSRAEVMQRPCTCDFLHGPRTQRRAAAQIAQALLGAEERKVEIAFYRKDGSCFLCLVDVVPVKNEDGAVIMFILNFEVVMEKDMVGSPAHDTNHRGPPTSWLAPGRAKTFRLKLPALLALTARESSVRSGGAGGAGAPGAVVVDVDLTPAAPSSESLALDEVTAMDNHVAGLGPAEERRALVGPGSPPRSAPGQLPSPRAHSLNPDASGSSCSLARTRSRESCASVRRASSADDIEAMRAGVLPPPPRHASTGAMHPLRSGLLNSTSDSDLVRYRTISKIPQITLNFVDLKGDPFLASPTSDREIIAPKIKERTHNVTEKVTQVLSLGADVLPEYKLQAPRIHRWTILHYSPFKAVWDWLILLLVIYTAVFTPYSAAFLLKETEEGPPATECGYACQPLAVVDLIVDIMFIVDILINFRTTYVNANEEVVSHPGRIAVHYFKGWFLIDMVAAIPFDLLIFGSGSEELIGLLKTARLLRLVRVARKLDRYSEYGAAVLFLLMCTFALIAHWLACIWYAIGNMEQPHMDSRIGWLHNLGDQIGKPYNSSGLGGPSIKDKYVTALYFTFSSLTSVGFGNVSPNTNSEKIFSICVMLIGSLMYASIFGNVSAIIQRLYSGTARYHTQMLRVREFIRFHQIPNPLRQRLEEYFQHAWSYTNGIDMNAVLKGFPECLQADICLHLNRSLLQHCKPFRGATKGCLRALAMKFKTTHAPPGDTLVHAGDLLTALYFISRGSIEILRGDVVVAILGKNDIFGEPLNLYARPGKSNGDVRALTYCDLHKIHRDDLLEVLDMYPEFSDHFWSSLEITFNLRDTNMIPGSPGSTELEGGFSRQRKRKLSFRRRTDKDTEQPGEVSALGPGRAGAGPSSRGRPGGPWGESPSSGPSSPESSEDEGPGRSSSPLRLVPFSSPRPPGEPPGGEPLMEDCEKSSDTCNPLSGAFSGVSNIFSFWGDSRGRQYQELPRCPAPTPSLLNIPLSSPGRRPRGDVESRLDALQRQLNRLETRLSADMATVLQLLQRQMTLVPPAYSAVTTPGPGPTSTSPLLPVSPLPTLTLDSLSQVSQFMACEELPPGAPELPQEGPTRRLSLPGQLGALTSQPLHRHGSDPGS

[12] = Plasma protein binding in human; type: ADME, cell-free; settings: read-out: PPB
[13] = Kinetic solubility of compound at pH 7.4; type: physicochemical; settings: buffer
[14] = Cmax in mouse at 140 micromol/kg, po; type: ADME; design: route oral, dose 140 µmol/kg; settings: in vivo, 140 µmol/kg
[15] = Tmax in mouse at 140 micromol/kg, po; type: ADME; settings: in vivo, dose 140 µmol/kg
[16] = AUC (0 to 7 hrs) in mouse at 140 micromol/kg, po; type: ADME; design: time < 7 hr, route oral, dose 140 µmol/kg; settings: in vivo, 140 µmol/kg
[17] = MRT (0 to 7 hrs) in mouse at 140 micromol/kg, po; type: ADME; settings: in vivo, dose 140 µmol/kg

SMILES	EC50 (Plasmodium falciparum [1]) [nM]	inhibition at 20 µM (Plasmodium falciparum [2]) [%]	further results
O=C(CCn1c(=O)[nH]c2ccccc2c1=O)NCc1ccccc1OC(F)F	32000	63.8	–
COc1ccccc1Cn1cc(CCn2c(=O)[nH]c3ccccc3c2=O)nn1	–	68.8	–
COc1ccccc1CCNC(=O)CCn1c(=O)[nH]c2ccccc2c1=O	10100	–	–
CC(C)CCNC(=O)CCn1c(=O)[nH]c2ccccc2c1=O	> 25000	–	–
COc1ccccc1CNC(=O)CCn1c(=O)[nH]c2ccc(Br)cc2c1=O	–	59.8	–
COc1cc(F)ccc1CNC(=O)CCn1c(=O)[nH]c2ccccc2c1=O	5000	74.8	IC50 [3]: > 100000 nM; selectivity ratio [4]: > 20
CCOc1ccccc1CNC(=O)CCn1c(=O)[nH]c2ccccc2c1=O	5500	84.7	IC50 [3]: > 100000 nM; selectivity ratio [4]: > 18.2
COc1ccccc1Cn1cc(Cn2c(=O)[nH]c3ccccc3c2=O)nn1	–	30.5	–
O=C(CCn1c(=O)[nH]c2ccccc2c1=O)N1CCc2ccccc2C1	–	30.6	–
Cn1nccc1CNC(=O)CCn1c(=O)[nH]c2ccccc2c1=O	–	19.9	–
COc1ccccc1NC(=O)CCn1c(=O)[nH]c2ccccc2c1=O	–	53.1	–
O=C(CCn1c(=O)[nH]c2ccccc2c1=O)NCc1ccccc1Cl	37500	56	–
COc1ccccc1CNS(=O)(=O)CCn1c(=O)[nH]c2ccccc2c1=O	–	21.7	–
COc1ccccc1CNC(=O)CCn1c(=O)[nH]c2cc(F)c(F)cc2c1=O	–	40.5	–
COc1cc(F)c(F)cc1CNC(=O)CCn1c(=O)[nH]c2ccccc2c1=O	11300	68.3	–
COc1ccccc1CNC(=O)CCn1c(=O)[nH]c2ccc(F)cc2c1=O	20000	65.4	–
CC(C)CCNC(=O)CCCn1c(=O)[nH]c2ccccc2c1=O	> 25000	–	–
COc1ccccc1CNC(=O)CCCn1c(=O)[nH]c2ccccc2c1=O	16900	–	–
O=C(CCCn1c(=O)[nH]c2ccccc2c1=O)NC1CCCC1	–	21.3	–
COc1ccccc1CN(C)C(=O)CCn1c(=O)[nH]c2ccccc2c1=O	–	41.8	–
O=C(CCn1c(=O)[nH]c2ccccc2c1=O)NCc1ccccc1OC(F)(F)F	6800	72.5	IC50 [3]: > 100000 nM; selectivity ratio [4]: > 14.7
COc1ccccc1CCNC(=O)CCCn1c(=O)[nH]c2ccccc2c1=O	7700	–	–
O=C(CCn1c(=O)[nH]c2ccccc2c1=O)NCc1ccccc1O	–	17.1	–
COc1ccccc1CNC(=O)CCn1c(=O)[nH]c2ncccc2c1=O	–	52.4	–
O=C(CCn1c(=O)[nH]c2ccccc2c1=O)NCc1nc2ccccc2[nH]1	–	38.1	–
O=C(CCn1c(=O)[nH]c2ccccc2c1=O)NC1CCCC1	–	32.9	–
COc1ccc(CNC(=O)CCn2c(=O)[nH]c3ccccc3c2=O)c(OC)c1	–	28	–
COc1ccccc1CNC(=O)CCn1c(=O)[nH]c2ccccc2c1=O	400	–	IC50 [3]: > 100000 nM; selectivity ratio [4]: > 250; EC50 (Plasmodium falciparum [5]): 70 nM; EC50 (Plasmodium falciparum [6]): 70 nM; EC50 (Plasmodium falciparum [7]): 70 nM; EC50 (Plasmodium falciparum [8]): 70 nM; EC50 (Plasmodium falciparum [9]): 70 nM; Activity (Plasmodium berghei [10]): 23%; IC50 (Plasmodium berghei [11]): 44 nM; inhibition at 11 µM (hERG (KCNH2)): 19%; fraction unbound [12]: < 0.05; Kinetic_solubility [13]: Insoluble; Cmax [14]: 21.3 nM; Tmax [15]: 0.25 h; AUC(0-t) at 7 h [16]: 0.0729 µM·h; MRT last [17]: 3.01 h
COc1ccccc1CNC(=O)CCn1c(=O)[nH]c2ccsc2c1=O	–	–	EC50 (Plasmodium falciparum [5]): 70 nM; EC50 (Plasmodium falciparum [6]): 70 nM; EC50 (Plasmodium falciparum [7]): 70 nM; EC50 (Plasmodium falciparum [8]): 70 nM; EC50 (Plasmodium falciparum [9]): 70 nM; Activity (Plasmodium berghei [10]): 27%; IC50 (Plasmodium berghei [11]): 56 nM; inhibition at 11 µM (hERG (KCNH2)): 5%; fraction unbound [12]: > 0.05; Kinetic_solubility [13]: Soluble
